# PGC1a Ac signal: raises PGC1a acetylation signal in U2OS cells | actives 0.21% (n = 350,000) | activation, % at 15.6 µM | U2OS PGC1a acetylation AlphaScreen, overnight | AID 651723;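 active = every replicate reaching activation of at least 50%, whatever the mean replicate activation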;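 note: hits raise the AlphaScreen acetylation signal above neutral controls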
#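 System: Flag-PGC1a/GCN5 U2OS cells | Quantity: 7000 cells/well | Times: Overnight compound treatment, 37 °C | Measured by: AlphaScreen proximity luminescence, anti-acetyl-lysine antibody | Dosing: One concentration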
# Active calls of the source: *. The list is a sample of the results.
SMILES,PGC1a Ac signal
CCn1c(COc2ccc(=O)n(-c3ccccc3)n2)nnc1SCc1ccc(C)cc1,-46
O=C(Cc1ccccn1)NCC[C@@H]1CC[C@H](NC(=O)Nc2ccc(C(F)(F)F)cc2)[C@@H](CO)O1,-50
CC(C)C[C@H]1CNC(=S)N1CC1CCCN1C[C@H](Cc1ccccc1)N1C[C@H](Cc2ccc(O)cc2)N(CC2CCCCCC2)C1=S (some centres not stated),-51
NNS(=O)(=O)c1ccc(Cc2ncc(C(F)(F)F)cc2Cl)s1,-50
O=C1C(Cl)=C(Nc2ccc3cn[nH]c3c2)C(=O)c2ccccc21,-55
COc1ccc(NC(=O)c2ccc3c(c2)OCO3)cc1Cl,-42
Cc1ccccc1C(=O)Nc1ccc(C(=O)O)cc1NC(=O)c1ccccc1C,-41
COc1ccc(CCNC(=O)C(=O)NCC2CCCO2)cc1OC (configuration not stated),-44
O=C(Nc1cccn2ncnc12)C(Cl)Cl,-2
O=[N+]([O-])c1ccc(N2CCN(C(=S)NCc3ccc(Cl)cc3)CC2)cc1,81*
CC(C)C#Cc1cnc2c(c1)C(=O)N([C@@H](C)CO)C[C@@H](C)[C@@H](CN(C)C(=O)c1ccccn1)O2,-44
CN(C)C(=S)Nc1ccc(Br)c(Cl)c1,-52
CC1C(=O)CCCCCCCCCC2C1(N1CCOCC1)CS2(=O)=O (configuration not stated),61*
CCOc1ccc(N(CC(=O)Nc2ccccc2OC)S(=O)(=O)c2ccccc2)cc1,-88
COc1ccc(CN(C)C[C@@H]2Oc3ccc(NS(=O)(=O)c4c(C)noc4C)cc3C(=O)N([C@H](C)CO)C[C@H]2C)cc1,-51
Cc1ccc(/C(N)=N/OC(=O)c2ccco2)cc1,62*
CC1CC(=O)c2c(cc3c(-c4c(O)cc(O)c5c(O)c6c(cc45)OC(C)CC6=O)c(O)cc(O)c3c2O)O1 (configuration not stated),-63
Cn1c(CN2CCCC2)nc2cc(NC(=O)COc3ccc(Cl)cc3)ccc21,-52
O=C(O)CCCC(=O)Nc1ccc(Br)cc1C(=O)O,50*
CCOC(=O)c1c(NC(=O)c2c(Br)cnn2CC)sc(C)c1C,83*
CCC(=O)Nc1ccnc(-c2cccnc2)n1,-42
C[C@H]1CN([C@@H](C)CO)C(=O)c2cccc(NC(=O)c3ccncc3)c2O[C@H]1CN(C)C(=O)Nc1ccc2c(c1)OCO2,-42
O=C(N/N=C\c1ccc([N+](=O)[O-])o1)C1COc2ccccc2O1 (configuration not stated),117*
CCCNC(=O)[C@H]1[C@H](CO)[C@H]2Cn3c(ccc(-c4ccccc4)c3=O)[C@H]2N1C(=O)C1CC1,-41
COc1cc(CN2C[C@@H]3N[C@H](C2)C3c2ccc(-c3cccc(OC)c3)cc2)cc(OC)c1 (some centres not stated),69*
SMILES,PGC1a Ac signal
CN(C)C(=O)C[C@@H]1CC[C@@H]2[C@H](COC[C@@H](O)CN2C(=O)C2CCOCC2)O1,-56
COCCCNC(=O)c1ccc(CSCc2ccc(C)cc2)o1,-46
C[C@@H]1CN([C@@H](C)CO)C(=O)CCCn2nncc2CO[C@@H]1CN(C)C(=O)NC1CCCCC1,-51
COCc1ccc(CN2CCC(n3nccc3NC(=O)c3ccc4c(c3)OCO4)CC2)o1,54*
O=c1[nH]c(/C=C/c2ccc([N+](=O)[O-])cc2)c([N+](=O)[O-])c(=O)[nH]1,-43
O=C(CCC1CCCN(C(=O)c2cc(C3CC3)[nH]n2)C1)N1CCN(c2ccccn2)CC1 (configuration not stated),-98
O=C(Nc1ccc(N2CCN(C(=O)c3ccccc3)CC2)cc1)c1ccc([N+](=O)[O-])o1,122*
Nc1ccccc1Oc1ncc(C(F)(F)F)cc1Cl,-46
C#CCN(C[C@@H]1[C@@H](OC(=O)Nc2cccs2)[C@@H](OC(=O)Nc2cccs2)Cn2c(=O)ccc(=O)n21)S(=O)(=O)c1ccc(C)cc1,-43
O=C(Nc1ccc(F)cc1)c1ccccc1,-52
NC(=O)c1ccccc1NC(=O)/C=C/C(=O)O,62*
O=[N+]([O-])c1c(NCCCO)cc(Sc2nc3ccccc3s2)c2nonc12,-58
COCCNC(=O)CCc1c(C)nc2c(c(C)nn2-c2ccc(C)c(C)c2)c1C,-78
CC(c1ccccc1)N1C(=O)NC(NC(=O)c2cccnc2)(C(F)(F)F)C1=O (configuration not stated),74*
Cc1ccc(-c2nnc(Nc3ccccc3)c3ccccc23)cc1S(=O)(=O)NCC1CCCO1 (configuration not stated),120*
O=C(Nc1ccc(F)cc1)C1CCCN1S(=O)(=O)c1cccc2nsnc12 (configuration not stated),-41
O=c1c2c(nc3c(-c4ccc(Cl)cc4)c[nH]n13)CCCC2,-41
CC(=O)N1CCN(C(C)=O)C1c1ccccc1,-47
CC(=O)c1cccc(-c2ccnc3c2CC(C(=O)Nc2ccc4c(c2)OCO4)O3)c1 (configuration not stated),58*
O=C(Cc1cccc(NC(=O)C2CCN(C(=O)c3ccccc3)CC2)c1)Nc1cccc(C(=O)N2CCCCC2)c1,-42
COC(=O)[C@@]1(Cc2ccccc2CN=[N+]=[N-])N=C(c2ccc(OCCCO)cc2)O[C@H]1c1ccccc1,66*
Cc1cc(-c2ccc(Cl)cc2)n2ncnc2n1,-48
CCOC(=O)C1(N(CC)CC)Sc2cc(C)ccc2NC1=O (configuration not stated),84*
CCN(CC)S(=O)(=O)c1ccc(C(=O)N(c2ccccc2)C2C=CS(=O)(=O)C2)cc1 (configuration not stated),-46
NC(=O)COC(=O)CC(NC(N)=O)c1ccc(Cl)cc1 (configuration not stated),-107
SMILES,PGC1a Ac signal
Cc1cc(N2CCN(C)CC2)nc2ccc(NC(=S)N3CCN(c4cccc(Cl)c4)CC3)cc12,-48
O=C(Cn1ncc(Cl)c(Cl)c1=O)c1ccc(Cl)cc1,-85
O=C(O)c1ccc(N=Nc2c(O)[nH]c3ccccc23)cc1,-49
CCCOc1ccc2c(c1)C(=NN=C(N)N)c1cc(OCCC)ccc1-2,75*
CSCC[C@H](NC(=O)c1ccc(Br)o1)c1nnc2ccccn12,-43
CNC[C@@H](CC1CCCCC1)NC[C@H](CC(C)C)NCCc1cccc(C(F)(F)F)c1,-88
C=CCn1c(SCC(=O)Nc2ccc(C(=O)O)cc2)nnc1-c1cccnc1,-40
COC1=CC(=O)C=C(OC)C1=O,107*
CCCOc1ccc2ccccc2c1/C=C1\SC(=O)NC1=O,-76
CSC1SCC2C(=O)N(C)C(C(C)C)C(=O)OCC(NC(=O)c3cnc4ccccc4n3)C(=O)NC(C)C(=O)N(C)C1C(=O)N(C)C(C(C)C)C(=O)OCC(NC(=O)c1cnc3ccccc3n1)C(=O)NC(C)C(=O)N2C (configuration not stated),-39
O=C(OCc1nc2ccsc2c(=O)[nH]1)c1cccc(S(=O)(=O)N2CCOCC2)c1,-42
Cn1nnnc1Sc1ncnc2scc(-c3ccc(C#N)cc3)c12,74*
O=C1C(N2CCOCC2)=C(n2nnc3ccccc32)C(=O)c2ccccc21,-61
O=C(NC[C@@H]1N[C@@H](CO)[C@H]1c1ccc(C2=CCCCC2)cc1)c1ccc(F)cc1,66*
CC(C)(C)c1ccc2c(c1)OC(C(=O)N/N=C/c1ccc([N+](=O)[O-])o1)CO2 (configuration not stated),165*
COc1ccccc1/C=C1\SC(=O)N(CCC(=O)NCCCn2ccnc2)C1=O,214*
CN(C)/C=N/c1nc2nccc(-c3ccccn3)n2n1,-47
CCOC(=O)C1CCN(C(=O)CSc2ccc(Br)cc2)CC1,-40
CCOC(=O)C1CN(S(=O)(=O)c2ccc(C)cc2)c2cc(S(=O)(=O)CC)ccc2O1 (configuration not stated),54*
CC(C)C12CN3CC(C(C)C)(CN(C1)C3c1ccc3c(c1)OCO3)C2=O (configuration not stated),80*
CC(=O)c1ccc(NC(=O)CSCC(=O)Nc2ccc3ccccc3c2)cc1,-56
O=C(O)CC1S/C(=N/N=C/c2ccc(Br)cc2)N(c2ccccc2)C1=O (configuration not stated),-75

# Screens (PubChem BioAssay)
